Laboratory results reported in ChEMBL document CHEMBL1138683 (J Med Chem, 2004).

Columns and labels:
Mus musculus [1] = assay: (§1) Anti convulsant activity administered intra peritoneally to mouse for toxicity at 4 hr with dose of 30 mg/kg; 0/2= No of animals exhibiting toxicity /No of animals tested; type: functional
[2] = Anti convulsant activity administered intra peritoneally to mouse for toxicity at 0.5 hr with dose of 300 mg/kg; 0/4= No of animals exhibiting toxicity /No of animals tested; type: organism-based; design: dose 300 mg/kg; settings: in vivo, ip
Mus musculus [3] = assay: Anti convulsant activity administered intra peritoneally to mouse for subcutaneous metrazol test at 4 hr with dose of 300 mg/kg; 0/1= No of animals protected /No of animals tested; type: functional
[4] = Anti convulsant activity administered intra peritoneally to mouse for toxicity at 0.5 hr with dose of 100 mg/kg; 0/8= No of animals exhibiting toxicity /No of animals tested; type: organism-based; design: dose 100 mg/kg; settings: in vivo, ip
Rattus norvegicus [5] = assay: Anticonvulsant activity after oral administration of 50 mg/kg dose after 30 min in rats; + means 25% of the animals protected; type: functional, organism-based; design: dose 50 mg/kg
Procedure, shortened: (§2)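 Rats dosed orally with compound dissolved or suspended in 0.5% methylcellulose (0.04 mL per 10 g body weight). Anticonvulsant protection (MES or scMet) and toxicity scored at 15 min, 30 min, 1 h, 2 h and 4 h after dosing. Graded in steps of 25% of animals protected or showing toxicity.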

Mus musculus [6] = assay: Anti convulsant activity administered intra peritoneally to mouse for subcutaneous metrazol test at 0.5 h with dose of 300 mg/kg; 0/1= No of animals protected /No of animals tested; type: functional
Mus musculus [7] = assay: Anti convulsant activity administered intra peritoneally to mouse at maximal electroshock test at 4 hr after the drug administered with dose of 30 mg/kg; 0/1= No of animals protected /No of animals tested; type: functional
Mus musculus [8] = assay: Anti convulsant activity administered intra peritoneally to mouse for subcutaneous metrazol test at 4 hr after the drug administered with dose of 30 mg/kg; 0/1= No of animals protected /No of animals tested; type: functional; settings: route intraperitoneal
[9] = Anti convulsant activity administered intra peritoneally to mouse for toxicity at 4 hr with dose of 300 mg/kg; 0/2= No of animals exhibiting toxicity /No of animals tested; type: organism-based; design: dose 300 mg/kg; settings: in vivo, ip
Mus musculus [10] = assay: Anti convulsant activity administered intra peritoneally to mouse at maximal electroshock test at 0.5 h after the drug administered with dose of 30 mg/kg; 0/1= No of animals protected /No of animals tested; type: functional
[11] = as §1; type: organism-based; design: dose 30 mg/kg; settings: in vivo, ip
[12] = Anti convulsant activity administered intra peritoneally to mouse for toxicity at 0.5 hr with dose of 30 mg/kg; 0/4= No of animals exhibiting toxicity /No of animals tested; type: organism-based; design: dose 30 mg/kg; settings: in vivo, ip
Mus musculus [13] = assay: Anti convulsant activity administered intra peritoneally to mouse at maximal electroshock test at 4 hr after the drug administered with dose of 100 mg/kg; 0/3= No of animals protected /No of animals tested; type: functional
[14] = Anti convulsant activity administered intra peritoneally to mouse for toxicity at 4 hr with dose of 100 mg/kg; 0/4= No of animals exhibiting toxicity /No of animals tested; type: organism-based; design: dose 100 mg/kg; settings: in vivo, ip
Mus musculus [15] = assay: Anti convulsant activity administered intra peritoneally to mouse for subcutaneous metrazol test at 0.5 hr with dose of 30 mg/kg; 0/1= No of animals protected /No of animals tested; type: functional
Mus musculus [16] = assay: Anti convulsant activity administered intra peritoneally to mouse for subcutaneous metrazol test at 4 hr after the drug administered with dose of 100 mg/kg; 0/1= No of animals protected /No of animals tested; type: functional
Mus musculus [17] = assay: Anti convulsant activity administered intra peritoneally to mouse at maximal electroshock test at 4 hr after the drug administered with dose of 300 mg/kg; 0/1= No of animals protected /No of animals tested; type: functional
Mus musculus [18] = assay: Anti convulsant activity administered intra peritoneally to mouse at maximal electroshock test at 0.5 h after the drug administered with dose of 300 mg/kg; 0/1= No of animals protected /No of animals tested; type: functional
Rattus norvegicus [19] = assay: Anticonvulsant activity after oral administration of 100 mg/kg dose after 4 hr in rats;+ means 25% of the animals protected; type: functional, organism-based; design: dose 100 mg/kg
Procedure, shortened: (§3)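 Oral dosing of rats at a single dose, compound dissolved or suspended in 0.5% methylcellulose. Protection in the MES or scMet test checked 15 min, 30 min, 1 h, 2 h and 4 h after dosing. Scored as 25/50/75/100% of animals protected (+ to ++++), – for none.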

Mus musculus [20] = assay: Anti convulsant activity administered intra peritoneally to mouse at maximal electroshock test at 0.5 hr after the drug administered with dose of 100 mg/kg; 0/3= No of animals protected /No of animals tested; type: functional
Rattus norvegicus [21] = assay: Anticonvulsant activity after oral administration of 100 mg/kg dose after 1 hr in rats; + means 25% of the animals protected; type: functional, organism-based; design: dose 100 mg/kg; procedure, shortened: as §3
[22] = Anti convulsant activity administered intra peritoneally to mouse for toxicity at 0.5 hr with dose of 100 mg/kg; 1/8= No of animals exhibiting toxicity /No of animals tested; type: organism-based; design: dose 100 mg/kg; settings: in vivo, ip
Rattus norvegicus [23] = assay: Anticonvulsant activity after oral administration of 100 mg/kg dose after 4 hr in rats; +means 25% of the animals protected; type: functional, organism-based; design: dose 100 mg/kg; procedure, shortened: as §3
Rattus norvegicus [24] = assay: Anticonvulsant activity after oral administration of 100 mg/kg dose after 2 hr in rats; + means 25% of the animals protected; type: functional, organism-based; design: dose 100 mg/kg; procedure, shortened: as §3
[25] = Anti convulsant activity administered intra peritoneally to mouse for toxicity at 0.5 hr with dose of 300 mg/kg; 4/4= No of animals exhibiting toxicity /No of animals tested; type: organism-based; design: dose 300 mg/kg; settings: in vivo, ip
Mus musculus [26] = assay: Anti convulsant activity administered intra peritoneally to mouse for subcutaneous metrazol test at 0.5 hr with dose of 100 mg/kg; 0/1= No of animals protected /No of animals tested; type: functional
Mus musculus [27] = assay: Anticonvulsant activity administered intraperitoneally to mouse for toxicity at 4 hr with dose of 30 mg/kg; type: functional; settings: route intraperitoneal
Procedure, shortened: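 Mice given compound i.p. at 30, 100 or 300 mg/kg, dissolved or suspended in 0.5% methylcellulose. Toxicity scored 0.5 h and 4 h after dosing, recorded as number of animals showing toxicity per number tested.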

Rattus norvegicus [28] = assay: Anticonvulsant activity after oral administration of 30 mg/kg dose after 15 min in rats; + means 25% of the animals protected; type: functional, organism-based; design: dose 30 mg/kg; procedure, shortened: as §3
Mus musculus [29] = assay: Anti convulsant activity administered intra peritoneally to mouse for subcutaneous metrazol test at 0.5 hr with dose of 300 mg/kg; 1/1= No of animals protected /No of animals tested; type: functional
Mus musculus [30] = assay: Anti convulsant activity administered intra peritoneally to mouse at maximal electroshock test at 0.5 hr after the drug administered with dose of 300 mg/kg; 1/1= No of animals protected /No of animals tested; type: functional
Rattus norvegicus [31] = assay: Anticonvulsant activity after oral administration of 30 mg/kg dose after 4 hr in rats; +means 25% of animals protected; type: functional, organism-based; design: dose 30 mg/kg; procedure, shortened: as §3
[32] = Anti convulsant activity administered intra peritoneally to mouse for toxicity at 4 hr with dose of 300 mg/kg; 1/2= No of animals exhibiting toxicity /No of animals tested; type: organism-based; design: dose 300 mg/kg; settings: in vivo, ip
Rattus norvegicus [33] = assay: Anticonvulsant activity after oral administration of 50 mg/kg dose after 30 min in rats; ++ means 50% of animals protected; type: functional, organism-based; design: dose 50 mg/kg; procedure, shortened: as §2
Rattus norvegicus [34] = assay: Anticonvulsant activity after oral administration of 50 mg/kg dose after 15 min in rats; +++ means 75% of the animals protected; type: functional, organism-based; design: dose 50 mg/kg; procedure, shortened: as §3
Rattus norvegicus [35] = assay: Anticonvulsant activity after oral administration of 30 mg/kg dose after 30 min in rats; -means No protection; type: functional, organism-based; design: dose 30 mg/kg; procedure, shortened: as §3
Rattus norvegicus [36] = assay: Anticonvulsant activity after oral administration of 100 mg/kg dose after 2 hr in rats;++ means 50% of the animals protected; type: functional, organism-based; design: dose 100 mg/kg; procedure, shortened: as §3
Rattus norvegicus [37] = assay: Anticonvulsant activity after oral administration of 100 mg/kg dose after 30 min in rats; +++ means 75% of the animals protected; type: functional, organism-based; design: dose 100 mg/kg; procedure, shortened: as §3
Rattus norvegicus [38] = assay: Anticonvulsant activity after oral administration of 100 mg/kg dose after 30 min in rats; +means 25% of the animals protected; type: functional, organism-based; design: dose 100 mg/kg; procedure, shortened: as §3
Rattus norvegicus [39] = assay: Anticonvulsant activity after oral administration of 100 mg/kg dose after 1 hr in rats;+ means 25% of the animals protected; type: functional, organism-based; design: dose 100 mg/kg; procedure, shortened: as §3

SMILES	Activity (Mus musculus [1])	Activity (Mus musculus [3])	Toxicity [4]	Activity (Mus musculus [6])	Activity (Mus musculus [7])	Activity (Mus musculus [8])	Toxicity [9]	Activity (Mus musculus [10])	Toxicity [11]	Toxicity [12]	Activity (Mus musculus [13])	Toxicity [14]	Activity (Mus musculus [15])	Activity (Mus musculus [16])	Activity (Mus musculus [17])	Activity (Mus musculus [18])	Activity (Mus musculus [20])	Toxicity [22]	Toxicity [25]	Activity (Mus musculus [26])	other results
CC1(C)C(C(=O)NNC(=O)C2C(C)(C)C2(C)C)C1(C)C	0	0	0	0	0	0	0	0	0	0	0	0	0	0	0	0					Toxicity [2]: 0; Activity (Rattus norvegicus [5]): 25% of the animals protected
CCC(CO)NC(=O)C1C(C)(C)C1(C)C (stereo not drawn)		0		0	0	0	0	0		0	0	0	0	0	0	0	0	1	4	0	Activity (Rattus norvegicus [19]): 25% of the animals protected; Activity (Rattus norvegicus [21]): 25% of the animals protected; Anticonvulsant Activity (Rattus norvegicus [23]): 25% of the animals protected; Activity (Rattus norvegicus [24]): 25% of the animals protected; Toxicity (Mus musculus [27]): 0
CC1(C)C(C(=O)NCCF)C1(C)C		1	0		0	0		0	0	0	0	0	0	0	0		0		4	0	Activity (Rattus norvegicus [28]): 25% of animals protected; Activity (Mus musculus [29]): 1; Activity (Mus musculus [30]): 1; Activity (Rattus norvegicus [31]): 25% of animals protected; Toxicity [32]: 1
CC1(C)C(C(=O)NCCO)C1(C)C		0			0	0	0	0	0	0	0	0	0	0	0		0	1	4	0	Anticonvulsant Activity (Rattus norvegicus [33]): 50% of animals protected; Activity (Rattus norvegicus [34]): 75% of the animals protected; Activity (Mus musculus [29]): 1; Activity (Mus musculus [30]): 1; Activity (Rattus norvegicus [35]): 75% of the animals protected
CC1(C)C(C(=O)NCCS(=O)(=O)[O-])C1(C)C.[Na+]	0	0	0	0	0	0	0	0	0	0	0	0	0	0	0	0					Toxicity [2]: 0; Anticonvulsant Activity (Rattus norvegicus [36]): 50% of the animals protected; Activity (Rattus norvegicus [21]): 25% of the animals protected; Activity (Rattus norvegicus [23]): 25% of the animals protected; Activity (Rattus norvegicus [24]): 25% of the animals protected; Activity (Rattus norvegicus [37]): 25% of the animals protected
CC(CO)NC(=O)C1C(C)(C)C1(C)C (stereo not drawn)		0		0	0	0	0	0		0	0	0	0	0	0	0	0	1	4	0	Activity (Rattus norvegicus [38]): 25% of the animals protected; Activity (Rattus norvegicus [39]): 25% of the animals protected; Toxicity (Mus musculus [27]): 0
